Test system: MS2 coat protein
Test: apparent Kd, MS2 coat protein; higher = weaker binding; RNA-MaP array; FMN 200 µM where present
Method in brief: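 The apparent Kd is the median of filtered binding-curve fits, one per cluster, to green signal normalised to red-channel RNA signal and control-cluster median Fmax. The clusters were on Illumina sequencing chips, and stalled E. coli RNA polymerase had transcribed the designs on them. Titration used SNAP-549-labelled MS2 coat protein from 0.7 or 1.5 nM, doubling to 3 µM, without and then with constant ligand, in 100 mM Tris-HCl pH 7.5, 80 mM KCl, 4 mM MgCl2, BSA, DTT, yeast tRNA and Tween-20.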

[1] = designed as: OFF switch for flavin mononucleotide, no ligand
[2] = ligand present: flavin mononucleotide, designed as: OFF switch for flavin mononucleotide
[3] = designed as: ON switch for flavin mononucleotide, no ligand
[4] = ligand present: flavin mononucleotide, designed as: ON switch for flavin mononucleotide

| Sequence | apparent Kd [1] | apparent Kd [2] | apparent Kd [3] | apparent Kd [4] |
| --- | --- | --- | --- | --- |
| AAGAAGUCAGGAUAUGCAUGGCGGGACUUGCGUCGUGGCGUGCAGAAGGGACAUGAGGAUCACCCAUGUAAAGU | 49 nM | 45.4 nM |  |  |
| AAAGAAACAGGAUAUGUAGGCUGCGACAUGAGGAUCACCCAUGUGUCGGUAUACAGUCCUAUAGAAGGGUUAUGAC | 15.5 nM | 20.1 nM |  |  |
| UGUGGGUCCGUUAGGAUAUUUACAGGCAUGCCUGUAAAGAAGGAACAUGAGGAUCACCCAUGUUUGACAAAUUU | 16.9 nM | 39.8 nM |  |  |
| UGAUCGAGAGAUCUUAGAUUCUGGUAGGAUAUACAUUAUAAAAGCUUUACAUGAGGAUCACCCAUGUAGAAGGACUAGAGUCUA |  | 7.92 nM |  |  |
| UGAGUGCUGCGAGGAUAUACAUGAGGAUCACCCAUGUAAAUGUGUGAGGCUUUGCCUCACACAAUGUAGAAGGCGCAGUACUCU | 14.5 nM | 17.2 nM |  |  |
| CAUUAAUUCAUUAUAGUAAUUAUACAGGAUAUGUUACAUGAGGAUCACCCAUGUAUUCAUGGUAUACAGAAGGGUAAUACUAGA | 12.6 nM | 13.9 nM |  |  |
| CUGCUUCCCAGUAUGGGUAUUUAUACAGAAGGCCAGACACAUGAGGAUCACCCAUGUCAAGUAAUGGAGGAUAUGUUAUUGUCG |  |  | 10.9 nM | 4.97 nM |
| GCUGAAAGUACAGGAUAUGAGAUAUAUGAUCACUCAGAAGGGUACCGGGACAUGAGGAUCACCCAUGUACUCUCAGCGAAAAUA |  |  | 165 nM | 553 nM |
| UUUGUUGUUGUGAGGAUAUACUGUUUGUUUUGUUUGUAGAAGGUACAUGAGGAUCACCCAUGUUGGUUGUUUUU | 26.4 nM | 25.1 nM |  |  |
| GCCUUACAUGAGGAUCACCCAUGUCAGGAUAUGUCAGAGUAGGUAAAACACCACUCUAAUAGAAGGGACAUGCA | 16.8 nM | 28.6 nM |  |  |
| GACUGACGAGGAUAUACAUGAGGAUCACCCAUGUAAGAUCAGCGACUUCGGUCGCAAUGUAGAAGGCGUCAGUC | 28.2 nM | 326 nM |  |  |
| UUUCGGCUAGGAUAUCUGUGCUCGGACAUGAGGAUCACCCAUGUGCGUCAUCACGGAGCCGGAGAAGGAGCUCGUA | 15.8 nM | 20 nM |  |  |
| GGUUGUCAUAGUCAUCCUUUCCGUACAUGAGGAUCACCCAUGUAGGAUAUGCUACUCUCGGUGUGGCAGAAGGGCGUGUGUCUU | 18.2 nM | 18.8 nM |  |  |
| UCAGGAGUCACAGGAUAUCCGGCAUAGCAUACAGGAGAAGGGUGAUCACGAGCACAUGAGGAUCACCCAUGUGACAUUUGUGGA |  |  | 96.3 nM | 83.3 nM |
| CCUCUACAUGAGGAUCACCCAUGUGAGGAUAUCAAAGCCAGAGCGGAUCUCCGGCCCAUGAGAAGGUGCAUGGA | 19.8 nM | 70.8 nM |  |  |
| GGGCCGGUGGAGAAGGAGCUCACGUAACGUAGGCUAGGAUAUCCACAUGAGGAUCACCCAUGUGGGAAUAUCUGAUUUUCACAG | 4.01 nM | 4.88 nM |  |  |
| GGAUAGGACAGAGGAUAUACGGAUAGGAUCUACUAUCUUCCUUAAAUAACAUGAGGAUCACCCAUGUAGAAGGCUGUCCUAUCG | 18.6 nM | 67.9 nM |  |  |
| UUCAAGUUGCGAGGAUAUCGUGUUAACAUGAGGAUCACCCAUGUAAAGGUAUAUUAAAUUAUCUUCGAGAAGGCGCUUAAUGUA |  |  | 22.6 nM | 20.3 nM |
| UCCUUGUCCUGAGGAUAUCCGCGGUUCCCAAAAGGAGAAGGCAGGACAUGAGGAUCACCCAUGUACCCAGAAAACGUACAGAGU | 44.7 nM | 162 nM |  |  |
| AAAAAAAAAACAUAGGAUAUCCGGGCCGGGACAUGAGGAUCACCCAUGUCAAAAAAAAUUGGCCCGGAGAAGGAUGAAAAAAAAAA |  |  | 15.5 nM | 14.9 nM |

— the EternaBench riboswitch data
